Data reported in ChEMBL document CHEMBL4673180, “Synthesis of quinone imine and sulphur-containing compounds with antitumor and trypanocidal activities: redox and biological implications” (RSC Med Chem, 2020).

How the values were obtained:
[1] = Cytotoxicity against albino Swiss mouse peritoneal macrophages assessed as reduction in cell viability incubated for 24 hrs by Presto blue assay; format: tissue-based, Macrophage; conditions: read-out: LC50
Procedure, shortened: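 Primary peritoneal macrophages from Albino Swiss mice were seeded at 2.5 × 10^4 cells per well in RPMI-1640 (pH 7.2, 10% FBS, 2 mM glutamine) and grown 24 h at 37 °C. They were then treated 24 h at 37 °C with compound from DMSO stock (final DMSO ≤0.4%).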

Trypanosoma cruzi = assay: Antitrypanosomal activity against Trypanosoma cruzi Y strain bloodstream trypomastigotes assessed as lysis of parasite in presence of 5 % mouse blood incubated for 24 hrs by Neubauer chamber method; format: functional, organism-based
Procedure, shortened: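 Y strain bloodstream trypomastigotes came from infected albino mice at peak parasitaemia, purified by differential centrifugation, in RPMI at 10^7 cells/mL with 10% mouse blood. They were mixed 1:1 with compound at twice the final concentration (5% blood final), 24 h at 4 °C, with DMSO ≤0.4% final. Neubauer chamber counting; IC50 is 50% lysis; at least three independent experiments.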

[2] = Selectivity index, ratio of IC50 for mouse L929 cells to IC50 for human HCT116 cells after 72 hrs by MTT assay; format: toxicity; conditions: L929 cells versus HCT116 cells, read-out: Ratio IC50
Procedure, shortened: (§1)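 Both cell types were kept in medium with 10% FBS, 2 mM L-glutamine and penicillin/streptomycin at 37 °C, 5% CO2. Seeding was 0.7 × 10^5 cells per well for HCT-116, 0.1 × 10^6 for the other lines. Cells got compound in DMSO (0.1% final) for 72 h, then 0.5 mg/mL MTT for 3 h, with formazan read at 550 nm. IC50 came from nonlinear regression over three independent experiments in triplicate. SI is the L929 IC50 divided by the cancer-line IC50.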

L929 = assay: Cytotoxicity against mouse L929 cells assessed as reduction in cell viability after 72 hrs by MTT assay; format: cell-based; conditions: L929, 72 h
Procedure, shortened: (§2)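 Cells were grown in medium with 10% FBS, 2 mM L-glutamine, penicillin and streptomycin at 37 °C, 5% CO2. Seeding per well was 0.1 × 10^6 for leukaemia, PC3, L929 and NCI-H460, and 0.7 × 10^5 for HCT-116. Compounds in DMSO (0.1% final) were applied for 72 h. MTT (0.5 mg/mL) was added for 3 h, formazan dissolved in DMSO, and absorbance read at 550 nm. IC50 by nonlinear regression; three independent experiments in triplicate.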

[3] = Selectivity index, ratio of IC50 for mouse L929 cells to IC50 for human K-562 cells after 72 hrs by MTT assay; format: toxicity; conditions: L929 cells versus K-562 cells, read-out: Ratio IC50; procedure, shortened: as §1
[4] = Selectivity index, ratio of LC50 for cytotoxicity against albino Swiss mouse peritoneal macrophages to IC50 for Antitrypanosomal activity against Trypanosoma cruzi Y strain bloodstream trypomastigotes assessed as lysis of parasite in presence of 5 % mouse blood; format: toxicity
Procedure, shortened: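 Y-strain bloodstream trypomastigotes came from infected albino mice at peak parasitaemia and were purified by differential centrifugation. They were resuspended at 10^7/mL in RPMI with 10% mouse blood and mixed 1:1 with compound at twice the final concentration (DMSO ≤0.4%). Incubation was 24 h at 4 °C (5% blood per footnote).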

[5] = Selectivity index, ratio of IC50 for mouse L929 cells to IC50 for human NCI-H460 cells after 72 hrs by MTT assay; format: toxicity; conditions: L929 cells versus NCI-H460 cells, read-out: Ratio IC50; procedure, shortened: as §1
[6] = Selectivity index, ratio of IC50 for mouse L929 cells to IC50 for human PC3 cells after 72 hrs by MTT assay; format: toxicity; conditions: L929 cells versus PC3 cells, read-out: Ratio IC50; procedure, shortened: as §1
PC-3 = assay: Cytotoxicity against human PC-3 cells assessed as reduction in cell viability after 72 hrs by MTT assay; format: functional, cell-based; conditions: PC-3, 72 h; procedure, shortened: as §2
K562 = assay: Cytotoxicity against human K562 cells assessed as reduction in cell viability after 72 hrs by MTT assay; format: functional, cell-based; conditions: K562, 72 h; procedure, shortened: as §2
NCI-H460 = assay: Cytotoxicity against human NCI-H460 cells assessed as reduction in cell viability after 72 hrs by MTT assay; format: functional, cell-based; conditions: NCI-H460, 72 h
Procedure, shortened: (§3)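 Cells were grown in medium with 10% FBS, 2 mM L-glutamine, penicillin and streptomycin at 37 °C, 5% CO2. Compounds in DMSO (0.1% final) were applied for 72 h. MTT (0.5 mg/mL) was added for 3 h, formazan dissolved in DMSO, and absorbance read at 550 nm. IC50 by nonlinear regression; three independent experiments in triplicate.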

[7] = Selectivity index, ratio of IC50 for mouse L929 cells to IC50 for human HL-60cells after 72 hrs by MTT assay; format: toxicity; conditions: L929 cells versus HL-60 cells, read-out: Ratio IC50; procedure, shortened: as §1
HCT-116 = assay: Cytotoxicity against human HCT-116 cells assessed as reduction in cell viability after 72 hrs by MTT assay; format: functional, cell-based; conditions: HCT-116, 72 h; procedure, shortened: as §2
HL-60 = assay: Cytotoxicity against human HL-60 cells assessed as reduction in cell viability after 72 hrs by MTT assay; format: functional, cell-based; conditions: HL-60, 72 h; procedure, shortened: as §3
[8] = Selectivity index, ratio of IC50 for mouse L929 cells to IC50 for human Lucena1 cells after 72 hrs by MTT assay
Procedure, shortened: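 Selectivity index is the ratio of IC50 in murine L929 fibroblasts to IC50 in Lucena 1 cells, each measured by 72 h MTT assay (absorbance 550 nm). IC50 values came from nonlinear regression of three independent experiments in triplicate.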

[9] = Cytotoxicity against human Lucena1 cells assessed as reduction in cell viability after 72 hrs by MTT assay; format: functional, cell-based; conditions: Lucena 1, 72 h; procedure, shortened: as §2

Row | SMILES | CC50 at 24 h [1] | IC50 (Trypanosoma cruzi) | selectivity ratio at 72 h [2] | IC50 (L929) | selectivity ratio at 72 h [3] | selectivity ratio [4] | selectivity ratio at 72 h [5] | selectivity ratio at 72 h [6] | IC50 (PC-3) | IC50 (K562) | IC50 (NCI-H460) | selectivity ratio at 72 h [7] | IC50 (HCT-116) | IC50 (HL-60) | Ratio IC50 [8] | IC50 [9]
1 | Cc1ccc(S(=O)(=O)n2cc(COC3=C/C(=N\c4ccccc4)c4ccccc4C3=O)nn2)cc1 | 80.8 µM | > 500 µM | 3.8 | > 20 µM | 1.7 | > 6.19 | 2.9 | 1 | > 20 µM | 12.2 µM | 7.22 µM | 3.1 | 5.37 µM | 6.71 µM | 5.6 | 3.67 µM
2 | C#CCOC1=C/C(=N\c2ccc(C)cc2)c2ccccc2C1=O | – | – | 1.6 | > 20 µM | 1.5 | – | 2 | 1.8 | 18.4 µM | > 20 µM | 16.9 µM | 2.8 | > 20 µM | 12 µM | 2.4 | 14.1 µM
3 | C#CCOC1=C/C(=N\c2ccc(I)cc2)c2ccccc2C1=O | – | – | 1.5 | > 20 µM | 1.4 | – | 1 | 1 | > 20 µM | 17 µM | > 20 µM | 2 | 16.5 µM | 11.9 µM | 1.6 | 15.1 µM
4 | C#CCOC1=C/C(=N\c2ccc(OC)cc2)c2ccccc2C1=O | – | – | 2.9 | > 20 µM | 1 | – | 3.3 | 3.6 | 8.82 µM | > 20 µM | 9.45 µM | 4.4 | 10.7 µM | 7.18 µM | 2.8 | 11.4 µM
5 | C#CCOC1=C/C(=N\c2ccc(Br)cc2)c2ccccc2C1=O | – | – | 1.2 | > 20 µM | 1.2 | – | 1.3 | 1.7 | 15.9 µM | > 20 µM | > 20 µM | 1.9 | > 20 µM | 14.2 µM | 2.2 | 12.5 µM
6 | C#CCOC1=C/C(=N\c2ccc(F)cc2)c2ccccc2C1=O | – | – | 1.8 | > 20 µM | 2.4 | – | 1.9 | 1 | > 20 µM | 13.5 µM | 17 µM | 3.6 | 18.7 µM | 9.2 µM | 1.9 | 17 µM
7 | COc1cccc2c1C(=O)c1c(O)c3c(c(O)c1C2=O)C[C@@](O)(C(=O)CO)C[C@@H]3O[C@H]1C[C@H](N)[C@H](O)[C@H](C)O1 [DOXORUBICIN] | – | – | – | – | – | – | – | – | – | 0.49 µM | – | – | – | – | – | 0.18 µM
8 | C#CCOC1=C/C(=N\c2ccccc2)c2ccccc2C1=O | – | – | 1.2 | > 20 µM | 1 | – | 1.6 | 2.5 | 14.1 µM | > 20 µM | > 20 µM | 2 | > 20 µM | 17.4 µM | 1.5 | > 20 µM
9 | C#CCOC1=C/C(=N\c2ccc(C(C)=O)cc2)c2ccccc2C1=O | – | – | 1 | > 20 µM | 1 | – | 1 | 24 | 12.5 µM | > 20 µM | > 20 µM | 1.1 | > 20 µM | > 20 µM | 1.9 | 16.2 µM
10 | Cc1ccc(S(=O)(=O)n2cc(COC3=C/C(=N\c4ccc(I)cc4)c4ccccc4C3=O)nn2)cc1 | > 100 µM | > 500 µM | 1 | > 16.4 µM | 1.5 | – | 1 | 1 | > 16.4 µM | 10.8 µM | > 16.4 µM | 2.6 | > 16.4 µM | 6.31 µM | 5.6 | 2.9 µM
11 | Cc1ccc(S(=O)(=O)n2cc(COC3=C/C(=N\c4ccc(Cl)cc4)c4ccccc4C3=O)nn2)cc1 | > 100 µM | > 500 µM | 2 | > 20 µM | 2 | – | 1.6 | 1 | > 20 µM | 9.8 µM | 12.1 µM | 2.8 | 9.44 µM | 6.92 µM | 6.1 | 3.16 µM
